Laboratory results reported in ChEMBL document CHEMBL1149200, “Toxic effects of natural piperine and its derivatives on epimastigotes and amastigotes of Trypanosoma cruzi” (Bioorg Med Chem Lett, 2004).
pIC50: −log10 of the molar value.

Tests used:
Trypanosoma cruzi [1] = assay: In vitro growth inhibition of epimastigotes of Trypanosoma cruzi; assay type: functional, organism-based
In short: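 Y-strain epimastigotes were grown in axenic culture and proliferation was measured. Compounds came from 10 mg mL-1 DMSO stocks, diluted 1:2 serially in medium to final levels of 0.76–25, each in triplicate. IC50 was derived by linear regression.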

Trypanosoma cruzi [2] = assay: In vitro growth inhibition of amastigotes of Trypanosoma cruzi; assay type: functional, organism-based
In short: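 Intracellular amastigotes, Y-strain, in in vitro infected murine peritoneal macrophages. Compounds were held as 10 mg mL-1 DMSO stocks and serially diluted in medium before use. Read-out was the reduction in intracellular amastigote number. IC50 was obtained by linear regression.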

Structure (SMILES) | pIC50 (Trypanosoma cruzi [1]) | pIC50 (Trypanosoma cruzi [2])
O=C(/C=C/C=C/c1ccc2c(c1)OCO2)OC1CCCCC1 | < 4.08 | 
C(/C=C/c1ccc2c(c1)OCO2)=C\CN1CCCCC1 | 4.76 | 5.02
COc1ccc(CCNC(=O)/C=C/C=C/c2ccc3c(c2)OCO3)cc1OC | < 4.18 | 
O=C(O)/C=C/C=C/c1ccc2c(c1)OCO2 [PIPERIC ACID] | < 3.94 | 
O=C(/C=C/c1ccc2c(c1)OCO2)N1CCOCC1 | < 4.02 | 
CN1CCN(C(=O)/C=C/C=C/c2ccc3c(c2)OCO3)CC1 | < 4.08 | 
O=C(Cn1ccnc1[N+](=O)[O-])NCc1ccccc1 [BENZNIDAZOLE] |  | 5.59
CC(C)N(C(=O)/C=C/C=C/c1ccc2c(c1)OCO2)C(C)C | 4.83 | 5.11
O=C(CCCCc1ccc2c(c1)OCO2)N1CCCCC1 [TETRAHYDROPIPERINE] | 4.71 | 4.94
O=C(/C=C/C=C/c1ccc2c(c1)OCO2)N1CCOCC1 | 4.25 | 5.24
O=C(/C=C/C=C/c1ccc2c(c1)OCO2)NCc1ccccc1 | < 4.09 | 
O=C(/C=C/c1ccc2c(c1)OCO2)N1CCCCC1 [ILEPCIMIDE] | < 4.02 | 
O=C(/C=C/C=C/C=C/c1ccc2c(c1)OCO2)N1CCCCC1 | 4.97 | 5.13
